Calls of active or inactive are those of the source. The rule behind the calls is not given here.
Legend:
Saccharomyces cerevisiae [1] = assay: Growth inhibition of UFD2-deficient Saccharomyces cerevisiae YDL190C mutant at 20 ug/disc after 24 to 48 hrs by agar diffusion assay; assay type: functional; conditions: read-out: DIZ
In short: (§1)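 S. cerevisiae deletion mutants or wild type grown on YPD, seeded into liquid agar medium at an optical density of 0.1. 6 mm paper discs soaked with methanolic compound solution were placed on the plates and incubated at 30 °C. Growth was checked after 1 and 2 days, and the inhibition zone diameter was recorded in mm.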

Saccharomyces cerevisiae [2] = assay: Growth inhibition of COX17-deficient Saccharomyces cerevisiae YLL009C mutant at 20 ug/disc after 24 to 48 hrs by agar diffusion assay; assay type: functional; conditions: read-out: DIZ; in short: as §1
Saccharomyces cerevisiae [3] = assay: Growth inhibition of GSH2-deficient Saccharomyces cerevisiae YOL049W mutant at 20 ug/disc after 24 to 48 hrs by agar diffusion assay; assay type: functional; conditions: read-out: DIZ; in short: as §1
Saccharomyces cerevisiae [4] = assay: Growth inhibition of RCK1-deficient Saccharomyces cerevisiae YGL158W mutant at 20 ug/disc after 24 to 48 hrs by agar diffusion assay; assay type: functional; conditions: read-out: DIZ; in short: as §1
Saccharomyces cerevisiae [5] = assay: Growth inhibition of GTT2-deficient Saccharomyces cerevisiae YLL060C mutant at 20 ug/disc after 24 to 48 hrs by agar diffusion assay; assay type: functional; conditions: read-out: DIZ; in short: as §1
Saccharomyces cerevisiae [6] = assay: Growth inhibition of POS5-deficient Saccharomyces cerevisiae YPL188W mutant at 20 ug/disc after 24 to 48 hrs by agar diffusion assay; assay type: functional; conditions: read-out: DIZ; in short: as §1
Saccharomyces cerevisiae [7] = assay: Growth inhibition of WSC4-deficient Saccharomyces cerevisiae YHL028W mutant at 20 ug/disc 24 to 48 hrs by agar diffusion assay; assay type: functional; conditions: read-out: DIZ; in short: as §1
Saccharomyces cerevisiae [8] = assay: Growth inhibition of PST2-deficient Saccharomyces cerevisiae YDR032C mutant at 20 ug/disc 24 to 48 hrs by agar diffusion assay; assay type: functional; conditions: read-out: DIZ; in short: as §1
Saccharomyces cerevisiae [9] = assay: Growth inhibition of SOD2-deficient Saccharomyces cerevisiae YHR008C mutant at 20 ug/disc 24 to 48 hrs by agar diffusion assay; assay type: functional; conditions: read-out: DIZ; in short: as §1
Saccharomyces cerevisiae [10] = assay: Growth inhibition of SOD1-deficient Saccharomyces cerevisiae YJR104C mutant at 20 ug/disc after 24 to 48 hrs by agar diffusion assay; assay type: functional; conditions: read-out: DIZ; in short: as §1
Saccharomyces cerevisiae [11] = assay: Growth inhibition of wild type Saccharomyces cerevisiae BY4741 at 20 ug/disc after 24 to 48 hrs by agar diffusion assay; assay type: functional; conditions: read-out: DIZ; in short: as §1
MCF7 [12] = assay: Induction of oxidative stress in human MCF7 cells assessed as decrease in GSH level at 5 uM after 1 hr by DTNB assay relative to control; assay type: functional; design: scale not given: the % may be the effect or the level left
In short: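 MCF-7 cells (10^6) were treated for 1 h at 37 °C, trypsinized, and washed twice with cold PBS. GSH was extracted with chilled 5% metaphosphoric acid at 4 °C for 2 h, then the lysate was centrifuged. Supernatant was mixed with 0.2 M sodium phosphate pH 8.0 and 0.04 mM DTNB for 10 min at room temperature. Absorbance was read at 412 nm against a reagent blank, and GSH was quantified from a standard curve.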

[13] = Cytotoxicity against human PHF cells after 24 hrs by MTT assay; assay type: cell-based
In short: (§2)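 MTT assay. Cells were seeded at 50,000 cells/mL in medium with 10% fetal calf serum and grown for two days at 37 °C, 10% CO2. Serial dilutions of compound were then added for 24 h. MTT was added (final 0.5 mg/mL) for 2 h, and the formazan was pelleted, washed, dissolved in isopropanol with 0.4% HCl and read at 590 nm. IC50 is the concentration giving 50% of untreated-control absorbance, taken from dose-response curves; mean of two parallel experiments.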

HUVEC [14] = assay: Cytotoxicity against human HUVEC cells after 24 hrs by MTT assay; assay type: cell-based; in short: as §2
A-431 [15] = assay: Cytotoxicity against human A431 cells after 24 hrs by MTT assay; assay type: functional, cell-based; conditions: A-431, 24 h; in short: as §2
A498 = assay: Cytotoxicity against human A498 cells after 24 hrs by MTT assay; assay type: functional, cell-based; conditions: A498, 24 h; in short: as §2
MCF7 [16] = assay: Cytotoxicity against human MCF7 cells after 24 hrs by MTT assay; assay type: functional, cell-based; conditions: MCF7, 24 h; in short: as §2
HUVEC [17] = assay: Induction of oxidative stress in human HUVEC cells assessed as increase in superoxide free radical production after 1 hr by DHE-based by fluorescence spectrophotometric analysis; assay type: cell-based
In short: (§3)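 Cells were seeded at 10^5 per well and given graded compound concentrations for 1 h. They were then loaded with DHE or DCF probe for 30 min in the dark. Fluorescence was read immediately: DHE ex 540/em 600 nm; DCF ex 485/em 528 nm. Results were expressed as arbitrary units per 10^5 cells.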

HUVEC [18] = assay: Induction of oxidative stress in human HUVEC cells assessed as increase in hydrogen peroxide free radical production after 1 hr by DCF-based fluorescence spectrophotometric analysis; assay type: cell-based; in short: as §3
A-431 [19] = assay: Induction of oxidative stress in human A431 cells assessed as increase in superoxide free radical production after 1 hr by DHE-based by fluorescence spectrophotometric analysis; assay type: functional, cell-based; in short: as §3
A-431 [20] = assay: Induction of oxidative stress in human A431 cells assessed as increase in hydrogen peroxide free radical production after 1 hr by DCF-based fluorescence spectrophotometric analysis; assay type: functional, cell-based; in short: as §3
MCF7 [21] = assay: Induction of Cell cycle arrest in human MCF7 cells assessed as G2/M phase cells at IC50 concentration after 24 hrs by PI-staining based flow cytometric analysis (reference value: 13%); assay type: functional
In short: (§4)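 MCF-7 cells (10^6) were treated for 24 h, with methanol as the vehicle control. Cells were fixed in cold 70% methanol at 4 °C for one day, washed with PBS, and permeabilized with 0.1% saponin in PBS. They were stained with propidium iodide plus RNase for 30 min. DNA content was read by flow cytometry, giving percentages of cells per cell-cycle phase.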

MCF7 [22] = assay: Induction of Cell cycle arrest in human MCF7 cells assessed as S phase cells at IC50 concentration after 24 hrs by PI-staining based flow cytometric analysis (reference value: 19%); assay type: functional; in short: as §4
MCF7 [23] = assay: Induction of Cell cycle arrest in human MCF7 cells assessed as G0/1 phase cells at IC50 concentration after 24 hrs by PI-staining based flow cytometric analysis (reference value: 68%); assay type: functional; in short: as §4

SMILES	zone of inhibition at 20 µg/disc (Saccharomyces cerevisiae [1]) [mm]	zone of inhibition at 20 µg/disc (Saccharomyces cerevisiae [2]) [mm]	zone of inhibition at 20 µg/disc (Saccharomyces cerevisiae [3]) [mm]	zone of inhibition at 20 µg/disc (Saccharomyces cerevisiae [4]) [mm]	zone of inhibition at 20 µg/disc (Saccharomyces cerevisiae [5]) [mm]	zone of inhibition at 20 µg/disc (Saccharomyces cerevisiae [6]) [mm]	zone of inhibition at 20 µg/disc (Saccharomyces cerevisiae [7]) [mm]	zone of inhibition at 20 µg/disc (Saccharomyces cerevisiae [8]) [mm]	zone of inhibition at 20 µg/disc (Saccharomyces cerevisiae [9]) [mm]	zone of inhibition at 20 µg/disc (Saccharomyces cerevisiae [10]) [mm]	zone of inhibition at 20 µg/disc (Saccharomyces cerevisiae [11]) [mm]	IC50 [13] [µM]	IC50 (HUVEC [14]) [µM]	IC50 (A-431 [15]) [µM]	IC50 (A498) [µM]	IC50 (MCF7 [16]) [µM]	Activity (HUVEC [17])	Activity (HUVEC [18])	also measured
CC1=C([Se]CC(OC(=O)CNC(=O)OC(C)(C)C)C(=O)NCCCCCC(=O)OCc2ccccc2)C(=O)c2ccccc2C1=O (centres undefined)	0	0	0	0	18	0	14	11	25	20	0	6	36	5	7	4	–	–	Activity (MCF7 [12]): 76%
CC(C)(C)NC(=O)C(C[Se]c1ccccc1)OC(=O)c1ccc(-c2c3nc(c(-c4ccccc4)c4ccc([nH]4)c(-c4ccccc4)c4nc(c(-c5ccccc5)c5ccc2[nH]5)C=C4)C=C3)cc1 (centres undefined)	–	–	–	–	–	–	–	–	–	–	–	> 100	> 100	> 100	> 100	> 100	–	–	–
CC1=C(SCCC(=O)OC(CC[Se]c2ccccc2)C(=O)NC(C)(C)C)C(=O)c2ccccc2C1=O (centres undefined)	10	10	0	0	0	0	11	12	0	10	0	11	13	> 100	> 100	26	Non-toxic	Non-toxic	Activity (A-431 [19]): Active
CC1=C(SCCC(=O)OC(CC[Se]c2ccccc2)C(=O)NCCCCCC(=O)OCc2ccccc2)C(=O)c2ccccc2C1=O (centres undefined)	0	0	0	0	17	0	11	11	12	13	0	21	17	> 100	> 100	19	Non-toxic	Non-toxic	Activity (A-431 [20]): Active
CC1=C(SCCC(=O)OC(C[Se]c2ccccc2)C(=O)NC(C)(C)C)C(=O)c2ccccc2C1=O (centres undefined)	0	0	9	9	12	9	11	12	12	15	0	26	34	7	> 100	14	–	–	–
CC1=C([Se]CC(OC(=O)[C@@H](CSSC(C)(C)C)NC(=O)OC(C)(C)C)C(=O)NC(C)(C)C)C(=O)c2ccccc2C1=O (some centres undefined)	0	14	14	14	20	11	20	11	18	21	0	4	2	2	5	3	Non-toxic	Non-toxic	Activity (MCF7 [21]): 1.6%; Activity (MCF7 [22]): 3.9%; Activity (MCF7 [23]): 95%; Activity (A-431 [20]): Active; Activity (MCF7 [12]): 46%
CC(C)(C)NC(=O)COC(=O)c1ccc(-c2c3nc(c(-c4ccccc4)c4ccc([nH]4)c(-c4ccccc4)c4nc(c(-c5ccccc5)c5ccc2[nH]5)C=C4)C=C3)cc1	–	–	–	–	–	–	–	–	–	–	–	> 100	> 100	> 100	> 100	> 100	–	–	–
CC1=C([Se]CC(OC(=O)c2ccc(-c3c4nc(c(-c5ccccc5)c5ccc([nH]5)c(-c5ccccc5)c5nc(c(-c6ccccc6)c6ccc3[nH]6)C=C5)C=C4)cc2)C(=O)NC(C)(C)C)C(=O)c2ccccc2C1=O (centres undefined)	–	–	–	–	–	–	–	–	–	–	–	> 100	> 100	> 100	> 100	> 100	–	–	–
CC1=C(SCCC(=O)OC(C[Se]C2=C(C)C(=O)c3ccccc3C2=O)C(=O)NC(C)(C)C)C(=O)c2ccccc2C1=O (centres undefined)	–	–	–	–	–	–	–	–	–	–	–	–	1	1	3	3	–	–	–
CC1=C(SCCC(=O)OC(C[Se]c2ccccc2)C(=O)NCCCCCC(=O)OCc2ccccc2)C(=O)c2ccccc2C1=O (centres undefined)	0	0	0	0	0	0	12	12	13	18	0	50	23	> 100	> 100	10	–	–	–
